Test results from ChEMBL document CHEMBL1127559, “Syntheses and anticholinesterase activity of tetrahydrobenzazepine carbamates” (J Med Chem, 1994).

Key:
[1] = species: Mus musculus; test: Minimal dose to produce side effects was determined for salivation; type: functional
Method in brief: (§1)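 Mice fasted overnight, dosed ip or po at 10 mL/kg and housed singly in novel cages. Salivation, tremor and diarrhea each scored on a 5-point scale at 15, 30 and 60 min post-dose. Value is the minimal dose producing the sign.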

[2] = species: Mus musculus; test: Minimal dose to produce side effects was determined for tremor; type: functional; method in brief: as §1
[3] = Lethal dose was measured at 24 hour in mice following intraperitoneal administration.; type: toxicity, organism-based; settings: mouse, in vivo, ip
Method in brief: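 Mice fasted overnight and dosed ip at 10 mL/kg, then housed singly in novel cages. Lethality scored over 24 h using at least four dose levels with nine animals per dose. LD50 calculated by Spearman-Karber.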

[4] = molecular target: Acetylcholinesterase (Homo sapiens, UniProt P22303); test: In vitro inhibitory activity against human acetylcholinesterase; type: functional
Acetylcholinesterase, sequence (P22303 whole entry): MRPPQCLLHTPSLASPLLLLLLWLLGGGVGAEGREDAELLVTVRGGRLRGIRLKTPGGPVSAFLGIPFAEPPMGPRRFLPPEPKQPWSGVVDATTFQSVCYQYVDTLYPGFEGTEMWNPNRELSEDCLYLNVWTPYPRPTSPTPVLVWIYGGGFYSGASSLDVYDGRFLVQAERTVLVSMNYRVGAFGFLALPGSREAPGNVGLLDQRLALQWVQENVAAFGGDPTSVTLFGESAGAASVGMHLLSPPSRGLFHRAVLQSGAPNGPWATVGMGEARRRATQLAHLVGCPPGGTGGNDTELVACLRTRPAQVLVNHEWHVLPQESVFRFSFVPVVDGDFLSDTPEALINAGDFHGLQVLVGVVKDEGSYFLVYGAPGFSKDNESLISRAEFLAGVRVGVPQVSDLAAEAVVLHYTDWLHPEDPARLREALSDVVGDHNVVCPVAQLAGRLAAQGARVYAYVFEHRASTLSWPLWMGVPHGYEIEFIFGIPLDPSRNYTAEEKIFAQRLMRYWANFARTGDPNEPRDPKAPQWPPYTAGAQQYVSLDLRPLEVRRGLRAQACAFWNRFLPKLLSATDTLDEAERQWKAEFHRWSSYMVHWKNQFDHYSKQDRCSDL

[5] = species: Mus musculus; test: Minimal dose to produce side effects was determined for diarrhea; type: functional; method in brief: as §1
[6] = species: Mus musculus; test: Minimal dose to produce side effects was determined for diarrhea in mice; type: functional; method in brief: as §1
[7] = species: Mus musculus; test: Minimal dose to produce side effects was determined for salivation in mice; type: functional; method in brief: as §1
[8] = species: Mus musculus; test: Minimal dose to produce side effects was determined for tremor in mice; type: functional; method in brief: as §1

Structure (SMILES) | Dose [1] [mg/kg] | Dose [2] [mg/kg] | LD50 at 24 h [3] [mg/kg] | IC50 [4] [µM] | Dose [5] [mg/kg] | Dose [6] [mg/kg] | Dose [7] [mg/kg] | Dose [8] [mg/kg]
CCCCCCNC(=O)Oc1ccc2c(c1)C1CCN(C)C2C1 (stereo unspecified) | 5.6 | 3.2 | 6 |  |  |  |  | 
CCCCCCCNC(=O)Oc1ccc2c(c1)C1CCN(CC)C2C1 (stereo unspecified) | 17.8 | 17.8 | 22 | 0.169 | 3.2 |  |  | 
CCCCNC(=O)Oc1ccc2c(c1)C1CCN(CC)C2C1 (stereo unspecified) |  |  |  | 0.206 |  |  |  | 
CCN1CCC2CC1c1ccc(OC(=O)NC)cc12 (stereo unspecified) |  |  | 1 | 0.171 |  |  |  | 
CCCCCCNC(=O)Oc1ccc2c(c1)C1(C)CCN(CC)C2C1 (stereo unspecified) |  |  | 9 | 0.133 |  |  |  | 
CCCCCCNC(=O)Oc1ccc2c(c1)[C@]1(C)CCN(CC)[C@@H]1C2 | 3.2 | 3.2 | 4 |  | 1.8 |  |  | 
CNC(=O)Oc1ccc2c(c1)[C@]1(C)CCN(C)[C@@H]1N2C [PHYSOSTIGMINE] |  |  |  |  |  | 0.32 | 0.32 | 0.32
CCCCCCCNC(=O)Oc1ccc2c(c1)C1CCN(C)C2C1 (stereo unspecified) | 10 | 10 | 18 | 0.143 |  |  |  | 
CCCCCCCNC(=O)Oc1ccc2c(c1)C1(C)CCN(CC)C2C1 (stereo unspecified) |  | 1.8 | 4 | 0.159 | 1 |  |  | 
CCCCCCCNC(=O)Oc1ccc2c(c1)[C@]1(C)CCN(C)[C@@H]1N2C [EPTASTIGMINE] | 10 | 10 |  |  | 1.8 |  |  | 
CCCCCCNC(=O)Oc1ccc2c(c1)C1CCN(CC)C2C1 (stereo unspecified) | 3.2 | 3.2 | 9 | 0.125 | 1.8 |  |  | 
